≈ marks a conversion by molar mass, not a printed value.
How the values were obtained:
Type in all cases: functional
Enterococcus faecalis = assay: Antibacterial activity against Enterococcus faecalis ATCC 29212 after 18 hrs by liquid microdilution method; settings: ATCC 29212, 18 h
How it was run: (§1)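 Broth microdilution MIC. Compound dissolved in MeOH at 512 µg/mL, serially diluted 2-fold in Mueller-Hinton medium to 1–128 µg/mL. Each dilution added to wells of Mueller-Hinton medium with standard inoculum; final MeOH below 6%. Plates sealed, agitated, incubated 37 °C, 18 h. MIC is the lowest concentration giving no colour change. Run in triplicate.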

Pseudomonas aeruginosa = assay: Antibacterial activity against Pseudomonas aeruginosa ATCC 27853 after 18 hrs by liquid microdilution method; settings: ATCC 27853, 18 h; how it was run: as §1
Staphylococcus aureus = assay: Antibacterial activity against Staphylococcus aureus ATCC 2523 after 18 hrs by liquid microdilution method; settings: ATCC 2523, 18 h; how it was run: as §1
Escherichia coli = assay: Antibacterial activity against Escherichia coli ATCC 25922 after 18 hrs by liquid microdilution method; settings: ATCC 25922, 18 h; how it was run: as §1

| MIC (Enterococcus faecalis) [µM] | MIC (Pseudomonas aeruginosa) [µM] | MIC (Staphylococcus aureus) [µM] | MIC (Escherichia coli) [µM] | SMILES |
| --- | --- | --- | --- | --- |
| 97.5 (≈ 32 µg/mL) | 195 (≈ 64 µg/mL) | 97.5 (≈ 32 µg/mL) | 390 (≈ 128 µg/mL) | COc1ccc(-c2coc3cc(O)c(OC)c(OC)c3c2=O)cc1 |
| 48.4 (≈ 30.8 µg/mL) | 196 (≈ 125 µg/mL) | 48.4 (≈ 30.8 µg/mL) | > 196 | COc1ccc(-c2coc3cc(O[C@@H]4O[C@H](CO[C@@H]5O[C@@H](C)[C@H](O)[C@@H](O)[C@H]5O)[C@@H](O)[C@H](O)[C@H]4O)c(OC)c(OC)c3c2=O)cc1 |
| > 135 | > 135 | > 135 | > 135 | COc1ccc(-c2coc3cc(O[C@@H]4O[C@H](CO[C@@H]5O[C@@H](C)[C@H](O)[C@@H](O)[C@H]5O)[C@@H](O)[C@H](O[C@@H]5O[C@H](CO[C@@H]6O[C@@H](C)[C@H](O)[C@@H](O)[C@H]6O)[C@@H](O)[C@H](O)[C@H]5O)[C@H]4O)c(OC)c(OC)c3c2=O)cc1 |
